Measurements as given in PMC9811456 (Molecular Pharmaceutics, 2022).
“And” between values parts separate entries of the source, which are not always exact repeats. Identical values can stand only once. “Also recorded” adds a separate entry of the source.

Columns and labels:
[1] = test system: HHV-8 (BCBL-1); assay: Antiviral qPCR assay, HHV-8; assay type: cell-based, human herpes virus 8; conditions: for SI HHV-8 (BCBL-1): CC50/EC50; for EC50: Homo sapiens, BCBL1, 168 h, read-out: EC50 HHV-8 (BCBL-1)
[2] = test system: human foreskin fibroblast (HFF) cells; assay: Intracellular conversion to CDV-PP, HFF model; assay type: cell-based; conditions: 30 nM, 72 h
Summary of the method: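 Primary HFF cells (passage ≤10) were seeded at 6 × 10^6 per T-75 flask for 24 h. They were exposed in triplicate to 30 nM compound or vehicle in DMEM/2% FBS at 37 °C, 5% CO2 for 72 h, after preincubating the dosing solutions 24 h at 37 °C. Half the flasks were counted. The rest were rinsed in chilled saline and lysed in methanol:water 70:30. Prodrug, CDV and CDV-PP were measured by LC–MS/MS (5–2000 nM qualified range). Results are mean ± SD.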

[3] = test system: BK virus (Gardner); assay: Antiviral qPCR assay, BK virus; assay type: cell-based; conditions: CC50/EC50
[4] = cited from earlier work
[5] = test system: HHV-6B (Z29); assay: Antiviral qPCR assay, HHV-6B; assay type: cell-based, human herpes virus-6B; conditions: for SI HHV-6B (Z29): CC50/EC50; for EC50: Homo sapiens, MOLT-3, 168 h, read-out: EC50 HHV-6B (Z29)
[6] = PK in mice after a single intravenous dose; assay type: in vivo; conditions: mouse, plasma, 1 mg/kg
[7] = test system: VZV (Ellen); assay: microbe, parasite or virus in culture; assay type: cell-based, varicella-zoster virus
[8] = test system: MCMV (Smith); assay: Antiviral qPCR assay, MCMV in MEF cells; assay type: cell-based, murine cytomegalovirus; conditions: CC50/EC50
[9] = test system: HCMV (AD169); assay: Antiviral CPE assay, HCMV AD169; assay type: cell-based, human cytomegalovirus; conditions: CC50/EC50
[10] = test system: HSV1 (E-377); assay: microbe, parasite or virus in culture; assay type: cell-based, herpesvirus 1 (HSV-1)
[11] = Oral pharmacokinetics and biodistribution in mice; assay type: in vivo, male CFW mice
[12] = Metabolic stability in rat hepatocytes; assay type: in vitro ADME
Summary of the method: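 In hepatocyte stability, compound at 1 μM was incubated in duplicate with 0.5 × 10^6 cells/mL at 37 °C. Samples were taken over 2 h and quenched and precipitated with ice-cold methanol (1:1). The soluble fraction was analysed by LC–MS/MS.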

[13] = test system: JC virus (MAD-4); assay: Antiviral qPCR assay, JC virus; assay type: cell-based; conditions: for SI JC virus (MAD-4): CC50/EC50; for EC50: JC polyomavirus, COS-7, 168 h, read-out: EC50 JC virus (MAD-4)
[14] = test system: HSV2 (G); assay: microbe, parasite or virus in culture; assay type: cell-based, herpesvirus 2 (HSV-2)
[15] = test system: ADV5 (Adenoid 75); assay: Antiviral CPE assay, ADV5; assay type: cell-based, adenovirus (AdV-5); conditions: CC50/EC50
[16] = test system: EBV (Akata); assay: Antiviral qPCR assay, EBV; assay type: cell-based, Epstein–Barr virus; conditions: for SI EBV (Akata): CC50/EC50; for EC50: human gammaherpesvirus 4, Akata, 72 h, read-out: EC50 EBV (Akata)
[17] = test system: HSV-1; conditions: read-out: EC50 against HSV-1; published data ref 42; cited from earlier work
[18] = test system: HCMV; conditions: read-out: EC50 against CMV; cited from earlier work
[19] = test system: HCMV (GDG^RK17); assay: Antiviral assay, HCMV GDGRK17; assay type: cell-based, human cytomegalovirus; conditions: CC50/EC50; single replicate
[20] = test system: vaccinia (Copenhagen); assay: microbe, parasite or virus in culture; assay type: cell-based
[21] = test system: VZV; conditions: read-out: EC50 against VZV; published data ref 42; cited from earlier work
[22] = test system: human adenovirus type 6 (AdV 6), strain tonsil 99 (HAdV-C6); assay: Hamster model of AdV; assay type: in vivo, immunosuppressed male Syrian hamsters; conditions: IP, 37 mg/kg induction then 20 mg/kg three times weekly
Summary of the method: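 Male Syrian hamsters were immunosuppressed with IP cyclophosphamide (140 mg/kg induction, then 100 mg/kg). They received IV 3 × 10^10 pfu/kg AdV 6. There were 7 groups (n = 15), including uninfected vehicle and drug-only (1 mg/kg PO QD) controls. Test compound was given at 0.1, 0.3 or 1 mg/kg, and CDV IP (37, then 20 mg/kg thrice weekly) from day −1. Animals were weighed and observed daily. Liver TCID50 (HEK-293) was taken day 5, with serum transaminases. Survival was compared by log-rank and weight by mixed-effect analysis.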

[23] = test system: HSV-2; conditions: read-out: EC50 against HSV-2; published data ref 42; cited from earlier work
[24] = equimolar oral doses, BCV vs NPP-669

CCCCCCCCCCCCCCCCOCCCOP(=O)(O)CO[C@H](CO)Cn1ccc(N)nc1=O [BCV, brincidofovir]
SI HHV-8 (BCBL-1) [1]: 690 | EC50 [1]: 1 nM | intracellular pro-drug level [2]: highest levels of intracellular pro-drug | SI BK virus (Gardner) [3]: 180 | GI toxicity ([4]; daily doses at 10 mg/kg ref 36): GI toxicity was noted | NOAEL ([4]; twice weekly, in rats over 13 weeks ref 36): 15 mg/kg | SI HHV-6B (Z29) [5]: 16 | EC50 [5]: 30 ± 20 nM | AUC [6]: 171 ng·h/mL | Cmax [6]: 491 ng/mL | Vd [6]: 3.7 L/kg | clearance [6]: 122 mL/min/kg | half-life [6]: 0.4 h | SI VZV (Ellen) ([7]; CC50/EC50): 114 | EC50 ([7]; Human alphaherpesvirus 3, HFF, read-out: EC50 VZV (Ellen)): 5 ± 5 nM | SI MCMV (Smith) [8]: >244 | SI HCMV (AD169) [9]: 540 | SI HSV1 (E-377) ([10]; CC50/EC50): >33 | EC50 ([10]; Human alphaherpesvirus 1, HFF, read-out: EC50 HSV1 (E-377)): 30 ± 20 nM | prodrug exposure in liver tissue [11, 24]: significantly higher levels than NPP-669 | prodrug levels in intestinal tissue [11, 24]: retained at substantially higher levels than NPP-669 in the intestinal tissue | plasma levels over 24 h ([11]; single oral dose, NPP-669 30 mg/kg, BCV equimolar (26 mg/kg)): > 0.003 μM and > 2 ng/mL | half-life at 1 μM [12]: 2.37 h | hepatocyte CLint at 1 μM [12]: 9.73 µL/min/1e6 cells | SI JC virus (MAD-4) [13]: >3 | EC50 [13]: 350 ± 260 nM | SI HSV2 (G) ([14]; CC50/EC50): >50 | EC50 ([14]; Human alphaherpesvirus 2, HFF, read-out: EC50 HSV2 (G)): 20 ± 10 nM | SI ADV5 (Adenoid 75) [15]: 46 | SI EBV (Akata) [16]: >11 | EC50 [16]: 90 ± 90 nM

Nc1ccn(C[C@@H](CO)OCP(=O)(O)O)c(=O)n1 [CDV, cidofovir]
SI HHV-8 (BCBL-1) [1]: >67 | EC50 [1]: 1500 ± 700 nM | intracellular levels of CDV or CDV-PP ([2]; below the detection limit): ≤ 10 ng/mL | SI BK virus (Gardner) [3]: >26 | EC50 [17]: 3000 to 5000 nM | SI HHV-6B (Z29) [5]: 10 | EC50 [5]: 7090 ± 3590 nM | EC50 [18]: ~1000 nM | SI HCMV (GDG^RK17) [19]: >1034 | SI vaccinia (Copenhagen) [20]: >10 | EC50 ([20]; Orthopoxvirus vaccinia, HFF, read-out: EC50 vaccinia (Copenhagen)): 14600 nM | SI JC virus (MAD-4) [13]: >8 | EC50 [13]: 18400 ± 16000 nM | SI ADV5 (Adenoid 75) [15]: >23 | EC50 [21]: 500 nM | toxicity of the dose needed for antiviral efficacy [22]: low-grade toxicity; also recorded: toxic dose | SI EBV (Akata) [16]: >10 | EC50 [16]: 10100 ± 3440 nM | EC50 [23]: 5000 to 6000 nM

Nc1nc(O)c2ncn(COC(CO)CO)c2n1 [ganciclovir]
SI MCMV (Smith) [8]: >19 | SI HCMV (AD169) [9]: >92
